From ChEMBL document CHEMBL4138045 (Medchemcomm, 2017)
Calls of active or inactive are those of the source. The rule behind the calls is not given here.

Tests used:
Mu-type opioid receptor [1] = molecular target: T1, Mu-type opioid receptor (Mus musculus, UniProt P42866); assay: Displacement of [125I]BNtxA from mouse MOR expressed in CHO cell membranes after 90 mins by filter binding assay
In short: (§1)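 Competition binding with [125I]BNtxA (0.1 nM) in membranes of CHO cells expressing mouse MOR, DOR or KOR. Protein 10-20 μg mL-1, 90 min incubation. Ki obtained by nonlinear regression. At least 3 assays, mean ± SEM.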

[2] = molecular target: T2, Kappa-type opioid receptor (Mus musculus, UniProt P33534); assay: Displacement of [125I]BNtxA from mouse KOR expressed in CHO cell membranes after 90 mins by filter binding assay; in short: as §1
T2 sequence (P33534 whole entry): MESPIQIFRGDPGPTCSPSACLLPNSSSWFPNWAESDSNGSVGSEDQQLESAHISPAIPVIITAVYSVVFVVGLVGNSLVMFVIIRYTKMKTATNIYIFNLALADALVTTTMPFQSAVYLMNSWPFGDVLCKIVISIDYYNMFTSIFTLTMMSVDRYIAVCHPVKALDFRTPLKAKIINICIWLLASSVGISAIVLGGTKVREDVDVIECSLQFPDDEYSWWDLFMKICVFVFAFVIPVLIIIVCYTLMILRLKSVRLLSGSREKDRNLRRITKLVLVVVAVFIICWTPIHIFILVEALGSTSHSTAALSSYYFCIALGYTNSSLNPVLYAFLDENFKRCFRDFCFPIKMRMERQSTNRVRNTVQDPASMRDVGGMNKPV

[3] = molecular target: Delta-type opioid receptor (Mus musculus, UniProt P32300); assay: Displacement of [125I]BNtxA from mouse DOR expressed in CHO cell membranes after 90 mins by filter binding assay; in short: as §1
Sequence of Delta-type opioid receptor (P32300 whole entry): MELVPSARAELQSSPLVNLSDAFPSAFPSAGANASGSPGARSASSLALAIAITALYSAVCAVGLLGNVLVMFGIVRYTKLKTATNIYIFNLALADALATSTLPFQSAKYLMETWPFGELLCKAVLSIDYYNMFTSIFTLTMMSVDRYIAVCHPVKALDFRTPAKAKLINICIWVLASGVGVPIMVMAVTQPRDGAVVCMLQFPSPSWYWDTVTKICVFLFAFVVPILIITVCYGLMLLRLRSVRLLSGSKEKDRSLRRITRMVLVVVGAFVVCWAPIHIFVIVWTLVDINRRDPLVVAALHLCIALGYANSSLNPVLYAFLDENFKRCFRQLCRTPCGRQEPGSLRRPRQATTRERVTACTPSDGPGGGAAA

Mus musculus [4] = organism: Mus musculus; assay: Selectivity ratio of Ki for mouse KOR to Ki for mouse MOR
Mus musculus [5] = organism: Mus musculus; assay: Selectivity ratio of Ki for mouse DOR to Ki for mouse MOR
Mu-type opioid receptor [6] = molecular target: T1, Mu-type opioid receptor; assay: Agonist activity at mouse MOR expressed in CHO cell membranes assessed as induction of [35S]GTPgammaS binding after 90 mins by scintillation spectroscopy; assay type: functional
In short: (§2)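 Agonist-stimulated [35S]GTPγS binding in membranes from opioid receptor-transfected cells. Membrane protein 50 µg mL-1, 90 min incubation. Potency taken as EC50. Three separate assays, each in triplicate, reported as mean ± SEM.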

[7] = molecular target: Mu-type opioid receptor (Mus musculus) (UniProt P42866); assay: Agonist activity at mouse MOR expressed in CHO cell membranes assessed as induction of [35S]GTPgammaS binding after 90 mins by scintillation spectroscopy relative to DAMGO; assay type: functional
Sequence of Mu-type opioid receptor (Mus musculus) (P42866 whole entry): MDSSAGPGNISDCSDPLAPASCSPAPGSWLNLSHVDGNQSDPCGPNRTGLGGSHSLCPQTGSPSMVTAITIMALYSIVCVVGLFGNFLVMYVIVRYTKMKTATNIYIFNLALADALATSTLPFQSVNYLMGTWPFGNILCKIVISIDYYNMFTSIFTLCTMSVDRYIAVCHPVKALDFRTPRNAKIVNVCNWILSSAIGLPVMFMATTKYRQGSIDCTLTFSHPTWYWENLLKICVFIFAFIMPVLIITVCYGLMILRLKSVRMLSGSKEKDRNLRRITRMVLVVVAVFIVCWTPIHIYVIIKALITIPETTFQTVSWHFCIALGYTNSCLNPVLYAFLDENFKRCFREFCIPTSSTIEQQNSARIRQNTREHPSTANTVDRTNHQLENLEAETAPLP

[8] = molecular target: T2, Kappa-type opioid receptor; assay: Agonist activity at mouse KOR expressed in CHO cell membranes assessed as induction of [35S]GTPgammaS binding after 90 mins by scintillation spectroscopy; assay type: functional; in short: as §2
[9] = molecular target: Kappa-type opioid receptor (Mus musculus) (UniProt P33534); assay: Agonist activity at mouse KOR expressed in CHO cell membranes assessed as induction of [35S]GTPgammaS binding after 90 mins by scintillation spectroscopy relative to U50488H; assay type: functional
Sequence of Kappa-type opioid receptor (Mus musculus) (P33534 whole entry): as the sequence (P33534 whole entry) above

Mus musculus [10] = assay: Antinociceptive activity in CD1 mouse at 30 mg/kg, sc after 30 mins by radiant heat tail flick method relative to control; assay type: functional
In short: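 CD1 mice (n = 10) dosed sc at 30 mg kg-1. Radiant heat tail-flick tested 30 min after injection. Values given as mean ± SEM percent antinociception.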

Mus musculus [11] = assay: Antinociceptive activity in icv dosed CD1 mouse after 15 mins by radiant heat tail flick method; assay type: functional
In short: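 Compounds given intracerebroventricularly to groups of mice (n = 5) as cumulative doses. Tail-flick tested 15 min later, at peak effect, to build the dose-response curve and ED50. Two independent determinations.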

Mus musculus [12] = assay: Antinociceptive activity in CD1 mouse at 30 mg/kg, sc after 3 hrs by radiant heat tail flick method; assay type: functional, organism-based
In short: (§3)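 Time course in CD1 mice (n = 10) after sc dosing at 30 mg kg-1, measured by radiant heat tail flick. Two independent determinations.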

Mus musculus [13] = assay: Antinociceptive activity in CD1 mouse at 30 mg/kg, sc after >24 hrs by radiant heat tail flick method; assay type: functional, organism-based; in short: as §3
Mus musculus [14] = assay: Antinociceptive activity in CD1 mouse at 7.5 ug, icv after >24 hrs by radiant heat tail flick method; assay type: functional, organism-based
In short: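 Time course in CD1 mice (n = 10) after icv administration of 7.5 µg, measured by tail flick. Two independent determinations.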

Mus musculus [15] = assay: Antinociceptive activity in CD1 mouse at 30 mg/kg, sc after 30 mins in presence of MOR antagonist beta-FNA by radiant heat tail flick method; assay type: functional, organism-based
In short: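 CD1 mice (n = 10) given compound at 30 mg kg-1 sc, with or without β-funaltrexamine (40 mg kg-1 sc) 24 h before agonist. Tail-flick tested 30 min after the agonist.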

T1 sequence (P42866 whole entry): as the sequence (P42866 whole entry) above

SMILES | Ki (Mu-type opioid receptor [1]) | Ki [2] | Ki [3] | Ratio Ki (Mus musculus [4]) | Ratio Ki (Mus musculus [5]) | EC50 (Mu-type opioid receptor [6]) | Emax [7] | EC50 [8] | Emax [9] | MPE (Mus musculus [10]) | ED50 (Mus musculus [11]) | Activity (Mus musculus [12]) | Activity (Mus musculus [13]) | Activity (Mus musculus [14]) | Activity (Mus musculus [15])
CN1CC[C@]23c4c5ccc(O)c4O[C@H]2[C@@H](NC(=O)c2cccnc2)C=C[C@H]3[C@H]1C5 | 1.25 nM | 19 nM | 34.4 nM | 15.2 | 27.5 | 2.83 nM | 114% | 58.8 nM | 87.9% | 35% | 0.51 µg |  |  |  | 
CN1CC[C@]23c4c5ccc(O)c4O[C@H]2[C@@H](O)C=C[C@H]3[C@H]1C5 [MORPHINE] |  |  |  |  |  |  |  |  |  |  | 0.53 µg | Active |  |  | 
CN1CC[C@]23c4c5ccc(O)c4O[C@H]2[C@@H](NC(=O)c2ccncc2)CC[C@@]3(O)[C@H]1C5 | 7.02 nM | > 100 nM | 173 nM | > 14.2 | 24.7 | 26.4 nM | 115% |  |  |  |  |  |  |  | 
CN1CC[C@]23c4c5ccc(O)c4O[C@H]2[C@H](NC(=O)/C=C/c2ccccc2)C=C[C@H]3[C@H]1C5 |  |  |  |  |  |  | 95.3% |  | 106% |  |  |  |  |  | 
CN1CC[C@]23c4c5ccc(O)c4O[C@H]2[C@@H](NC(=O)c2cccnc2)CC[C@@]3(O)[C@H]1C5 | 6.91 nM | > 100 nM | 104 nM | > 14.5 | 15 | 25.7 nM | 121% |  |  |  |  |  |  |  | 
CN1CC[C@]23c4c5ccc(O)c4O[C@H]2[C@@H](NC(=O)c2ccncc2)C=C[C@H]3[C@H]1C5 | 2 nM | 77.9 nM | 65 nM | 39 | 32.5 | 4.62 nM | 114% |  |  | 38% | 2 µg |  |  |  | 
COc1ccc2c3c1O[C@H]1[C@@H](NC(=O)c4ccncc4)C=C[C@H]4[C@@H](C2)N(C)CC[C@@]341 | 40.6 nM | > 100 nM | 424 nM | > 2.5 | 10.4 |  |  |  |  |  |  |  |  |  | 
CN1CC[C@]23c4c5ccc(O)c4O[C@H]2[C@@H](NC(=O)c2ccncc2)CC[C@H]3[C@H]1C5 | 3.73 nM | > 100 nM | 198 nM | > 26.8 | 53.2 | 8.16 nM | 115% |  |  | 78% | 0.7 µg |  | Active | Active | inactive
CN1CC[C@]23c4c5ccc(O)c4O[C@H]2[C@@H](NC(=O)c2cccnc2)CC[C@H]3[C@H]1C5 | 3.29 nM | 119 nM | 130 nM | 36.2 | 39.6 | 7.98 nM | 117% |  |  | 83% | 1.8 µg |  | Active | Active | inactive
